Calb FLC = C. albicans growth modulation with fluconazole. AID 1979. C. albicans CaCi-2 (fluconazole-resistant clinical isolate) + fluconazole, Alamar Blue growth, 48 h. hit rate 0.57% among 300,000. growth inhibition, % (test concentration not listed);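 active = growth inhibition above about 58% in most replicates, limit read from the data, passing the limit was not always enough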;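 also: all wells also contain fluconazole at 8 µg/ml as a sub-toxic cotreatment; 0% = median of DMSO wells and 100% = median of geldanamycin control wells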
Mdm2 MdmX PPI = human Mdm2/MdmX binding inhibition; hit rate 3% among 330,000; inhibition, % at 8 µM; SaOS-2 split-luciferase Mdm2/MdmX complementation, luminescence; AID 485346; O15151+Q00987;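 active = inhibition of at least 50% at 8 µM in the primary screen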
Target sequence (O15151 whole entry, looked up): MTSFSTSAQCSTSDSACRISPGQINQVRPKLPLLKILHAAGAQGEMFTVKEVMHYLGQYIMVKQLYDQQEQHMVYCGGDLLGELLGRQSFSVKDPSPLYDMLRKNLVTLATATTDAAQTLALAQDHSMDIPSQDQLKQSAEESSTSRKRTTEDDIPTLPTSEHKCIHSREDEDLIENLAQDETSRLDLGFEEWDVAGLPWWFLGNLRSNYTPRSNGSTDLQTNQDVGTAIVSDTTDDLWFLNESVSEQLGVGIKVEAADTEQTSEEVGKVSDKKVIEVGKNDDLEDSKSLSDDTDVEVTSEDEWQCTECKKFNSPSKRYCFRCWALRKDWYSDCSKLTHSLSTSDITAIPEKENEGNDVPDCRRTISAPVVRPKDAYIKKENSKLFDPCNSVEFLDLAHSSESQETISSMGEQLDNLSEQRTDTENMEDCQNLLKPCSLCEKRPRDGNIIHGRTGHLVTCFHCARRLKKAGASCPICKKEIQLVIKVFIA
Target sequence (Q00987 whole entry, looked up): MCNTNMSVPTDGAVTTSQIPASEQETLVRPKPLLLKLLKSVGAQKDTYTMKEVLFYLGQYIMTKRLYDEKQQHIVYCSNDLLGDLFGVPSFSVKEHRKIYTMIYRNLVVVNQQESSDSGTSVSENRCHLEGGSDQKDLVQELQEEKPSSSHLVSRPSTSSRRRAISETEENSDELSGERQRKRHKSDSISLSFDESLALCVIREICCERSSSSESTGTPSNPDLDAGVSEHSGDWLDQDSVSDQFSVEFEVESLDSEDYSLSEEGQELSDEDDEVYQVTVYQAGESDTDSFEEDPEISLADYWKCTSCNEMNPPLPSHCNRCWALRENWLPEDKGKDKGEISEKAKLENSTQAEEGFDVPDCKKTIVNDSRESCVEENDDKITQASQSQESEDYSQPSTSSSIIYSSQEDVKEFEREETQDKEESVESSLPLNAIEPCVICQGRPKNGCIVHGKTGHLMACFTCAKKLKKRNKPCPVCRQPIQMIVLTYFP
SKKanGAS inh = blocks kanamycin growth of S. pyogenes SKKanGAS strain; hit rate 1.3% among 300,000; inhibition, % at 7.5 µM; BacTiter-Glo, 6 h;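 active = mean replicate score, as percent of positive control median, at least 50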;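 also: strain carries kanamycin resistance gene driven by streptokinase promoter and grows in 40 µg/ml kanamycin; loss of luminescence reflects streptokinase promoter inhibition or plain growth inhibition; 0% = median of DMSO wells and 100% = positive control at its reference dose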
CSC inhib = cancer stem cell inhibition | inhibition, % at 7.5 µM | cancer stem cell-like cells viability, luminescence | hit rate 1.1% among 300,000; in the data active = inhibition above about 75%; tested in HMLE shEcad cells
T cruzi inh = T. cruzi replication inhibition; T. cruzi beta-gal in NIH3T3, luminescence, 90 h; inhibition, % (concentration not given with the values); hit rate 1.4% among 300,000;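 active = mean inhibition across valid replicates above about 55%, limit read from the data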;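 also: signal also drops with host cell toxicity which is not excluded here; 0% = plate median of DMSO wells and 100% = zero luminescence signal; higher percent means less beta-gal luminescence so fewer parasites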
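Assay system: NIH/3T3 host cells with β-galactosidase reporter T. cruzi; input: 5,000 host fibroblasts per well; compound: single 50 nL compound addition per well in DMSO; timing: ≥90 h infection period, 3 h prior cell attachment; measured by: GalScreen β-gal luminescence, detergent lysis, 60 min; evaluation: percent inhibition of parasite-derived β-gal signal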
Beta cell apopt = blocks beta cell apoptosis | INS-1E cytokine-induced death, ATP luminescence, 48 h; percent of positive-control rescue, neutral wells zero | protection from apoptosis, % (test concentration not listed) | hit rate 0.8% among 300,000 | AID 435005;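 active = Every replicate reaches about 75%, or at least half do and their mean reaches it too, limit read from the data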;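 also: 0% = cytokine-treated negative control wells and 100% = positive control rescue; higher means more ATP so stronger rescue from cytokine killing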
Mdm2-MdmX conf = confirmation of human Mdm2/MdmX interaction inhibitors; shares compounds with Mdm2 MdmX PPI; Mdm2-MdmX binding, luminescent assay; inhibition, % at 8 µM; hit rate 55% among 10,000; in the data active = inhibition above about 40%
FLuc counter = full-length luciferase inhibition in Mdm2/MdmX counter-screen; hit rate 77% among 6,200; AID 504607; shares compounds with Mdm2 MdmX PPI; inhibition, % at 8 µM; SaOS-2 full-length luciferase counterscreen, luminescence;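 active = mean inhibition at 8 µM reaching about 37%, which flags the compound as non-specific, limit read from the data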;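 also: p53-null SaOS-2 cells with luciferase driven by a doxycycline-inducible promoter; compound on cells about two nights before reading with doxycycline added after day one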
* = called active by the depositor. Compounds with a hit are over-represented: about 5.7% of the library has one in this group of screens.

How did CCOc1ccc(NC(=S)NNc2ccnc3cc(Cl)ccc23)cc1 do in these assays?
Calb FLC: -8.9; Mdm2 MdmX PPI: 18.4; SKKanGAS inh: -12.1; T cruzi inh: -6.5; Beta cell apopt: 2.2

Results for C[C@@H]1CN([C@@H](C)CO)C(=O)c2cc(NC(=O)Nc3ccc(F)cc3)ccc2O[C@@H]1CN(C)Cc1ccc(Oc2ccccc2)cc1 ?
Mdm2 MdmX PPI: 94.3*; CSC inhib: 137.4*; Beta cell apopt: 59.4; Mdm2-MdmX conf: 21.4

Results for COc1ccc(Cl)cc1NC(=O)CC1S/C(=N/N=C2CCCCCC2)NC1=O (stereo not given) ?
Calb FLC: 3.6; Mdm2 MdmX PPI: 16.5; SKKanGAS inh: 0.3; CSC inhib: 1.8; T cruzi inh: -17.0; Beta cell apopt: -1.9

Results for O=C(Nc1ccc(Cl)c(S(=O)(=O)N2CCCC2)c1)c1cc(=O)[nH]c2ccccc12 ?
Mdm2 MdmX PPI: 51.6*; CSC inhib: 2.3; Beta cell apopt: -3.2; Mdm2-MdmX conf: 9.9

Results for CC(C)C[C@H](NC(=O)c1nc[nH]c1C(=O)N1CCN(C(=O)OC(C)(C)C)CC1)C(=O)OC(C)(C)C ?
Calb FLC: 1.3; Mdm2 MdmX PPI: 90.9*; SKKanGAS inh: -0.2; CSC inhib: 51.1; T cruzi inh: 3.0; Beta cell apopt: -6.4; Mdm2-MdmX conf: 80.6*; FLuc counter: 52.6*

How did Cc1cc(C(F)(F)F)c2c(=O)[nH]c(=O)n(Cc3ccccc3)c2n1 do in these assays?
Calb FLC: -1.7; Mdm2 MdmX PPI: 13.8; SKKanGAS inh: -3.7; CSC inhib: 3.4; T cruzi inh: 0.8; Beta cell apopt: -5.9

How did C=CCn1c(CCC(O)COCCCCC)n[nH]c1=S (stereo not given) do in these assays?
Calb FLC: -3.3; Mdm2 MdmX PPI: -7.0; SKKanGAS inh: -4.5; CSC inhib: -13.1; T cruzi inh: -18.4; Beta cell apopt: -3.0

Results for Cc1ccccc1NC(=O)c1ccc(CN2CCC(Cc3ccccc3)CC2)cc1 ?
Calb FLC: 0.7; Mdm2 MdmX PPI: 57.6*; SKKanGAS inh: -0.1; CSC inhib: -6.3; T cruzi inh: 27.2; Beta cell apopt: 4.2; Mdm2-MdmX conf: 35.0; FLuc counter: 81.8*

How did COc1ccc(S(=O)(=O)Nc2cc3c(C(C)=O)c(C)oc3c3ccccc23)cc1 do in these assays?
Calb FLC: 40.6; Mdm2 MdmX PPI: 66.5*; SKKanGAS inh: 13.2; CSC inhib: 68.9; T cruzi inh: 48.6; Mdm2-MdmX conf: 70.0*; FLuc counter: 80.1*

What do the screens show for `CCNC(=S)N=Nc1c(O)n(Cc2ccc(Cl)cc2)c2ccccc12`?
Calb FLC: 19.0; Mdm2 MdmX PPI: 33.5; SKKanGAS inh: -11.2; CSC inhib: 12.5; T cruzi inh: -2.6; Beta cell apopt: 18.1

How did Cc1cc(O)c(C(C)C)cc1C1(c2cc(C(C)C)c(O)cc2C)OC(=O)c2ccccc21 do in these assays?
Calb FLC: 2.1; Mdm2 MdmX PPI: 99.6*; SKKanGAS inh: 84.3*; CSC inhib: 150.1*; T cruzi inh: 77.0*; Beta cell apopt: 45.9; Mdm2-MdmX conf: 58.4*; FLuc counter: 21.9

What do the screens show for `COc1ccc(C)cc1Nc1n[n+](-c2ccccc2)c(-c2c(OC)ccc3ccccc23)s1`?
Mdm2 MdmX PPI: 91.6*; CSC inhib: 86.8*; Beta cell apopt: 124.2*; Mdm2-MdmX conf: 62.3*; FLuc counter: 29.0

What do the screens show for `CC(=O)NC1=NC(=O)/C(=C/c2cc(C)n(-c3cccc(C(=O)O)c3)c2C)S1`?
Calb FLC: -1.6; Mdm2 MdmX PPI: 5.5; SKKanGAS inh: 34.0; T cruzi inh: -9.0

How did Cc1csc(SCC(=O)c2cc(C)n(Cc3cccs3)c2C)n1 do in these assays?
Calb FLC: 2.7; Mdm2 MdmX PPI: 66.1*; SKKanGAS inh: 9.1; CSC inhib: -8.2; T cruzi inh: 19.3; Beta cell apopt: 14.4; Mdm2-MdmX conf: 78.6*; FLuc counter: 106.7*

Results for Cc1c2c(c(C)n1C)C(C(=O)NC1CCCCC1)N(Cc1ccccc1)C2=O (stereo not given) ?
Calb FLC: -35.0; Mdm2 MdmX PPI: -0.3; SKKanGAS inh: 4.9; CSC inhib: 9.8; T cruzi inh: 1.3; Beta cell apopt: -1.3

How did CCN(CC)C(=O)C1CCCN(C(=O)c2cc(COc3ccc4ncccc4c3)on2)C1 (stereo not given) do in these assays?
Calb FLC: 0.1; Mdm2 MdmX PPI: 15.8; SKKanGAS inh: -4.6; CSC inhib: -13.5; T cruzi inh: 6.9

Results for O=C(O)c1cccc(COc2cccc3ccccc23)c1 ?
Calb FLC: -1.3; Mdm2 MdmX PPI: -70.4; SKKanGAS inh: 2.4; CSC inhib: 12.2; T cruzi inh: -13.9

How did CC1CN(C(=O)CSc2nnc(CNC(=O)c3ccc(S(=O)(=O)N(C)C)cc3)o2)CC(C)O1 (stereo not given) do in these assays?
Calb FLC: -3.2; Mdm2 MdmX PPI: 11.0; SKKanGAS inh: 1.1; CSC inhib: -6.4; T cruzi inh: -2.3; Beta cell apopt: 0.5

Results for COc1ccc(-c2nc(NC(=O)C3CC(=O)N(c4ccc5c(c4)OCCO5)C3)sc2C)cc1 (stereo not given) ?
Calb FLC: -0.1; Mdm2 MdmX PPI: 66.1*; SKKanGAS inh: 55.1*; CSC inhib: 53.4; T cruzi inh: -12.4; Beta cell apopt: 42.9; Mdm2-MdmX conf: 57.9*; FLuc counter: 36.2*

Results for Cc1cc(C)n(CCC(=O)N/N=C/c2c(O)ccc3ccccc23)n1 ?
Calb FLC: 40.1; Mdm2 MdmX PPI: 72.9*; SKKanGAS inh: 2.6; CSC inhib: 16.0; T cruzi inh: 25.0; Beta cell apopt: 93.5*; Mdm2-MdmX conf: 78.2*; FLuc counter: 51.9*

What do the screens show for `Cc1ccc(OCc2cc(C(=O)N(C)CCc3nc4ccccc4[nH]3)no2)cc1C`?
Calb FLC: -3.6; Mdm2 MdmX PPI: 28.2; SKKanGAS inh: 3.1; T cruzi inh: 11.1

Results for Clc1ccc(COn2c(-c3ccccc3)nc3ccccc32)cc1 ?
Calb FLC: -10.0; Mdm2 MdmX PPI: 10.4; SKKanGAS inh: 6.9; CSC inhib: 51.6; T cruzi inh: 24.4; Beta cell apopt: 4.4

Compound activity (PubChem BioAssay)
